Test results reported in ChEMBL document CHEMBL1132435 (J Med Chem, 1999).
Where a SMILES comes first, the peptide text is derived from it. [ ]: non-standard residue; d: D form. The star is where a group is joined. X1 = COc1ccc(C[C@@H](CN[C@@H](CCCNC(=N)N)C(=O)O)N*)cc1; Hyp = O=C(O)[C@@H]1C[C@@H](O)CN1; 2Thi = N[C@@H](Cc1cccs1)C(=O)O

What was measured:
[1] = biological target: T1, B1 bradykinin receptor (Homo sapiens, UniProt P46663); assay: Binding affinity against human cloned Bradykinin receptor B1 expressed in HEK 293 cells using [3H]des-Arg10-[Leu9]-kallidin as radioligand
T1 sequence (P46663 whole entry): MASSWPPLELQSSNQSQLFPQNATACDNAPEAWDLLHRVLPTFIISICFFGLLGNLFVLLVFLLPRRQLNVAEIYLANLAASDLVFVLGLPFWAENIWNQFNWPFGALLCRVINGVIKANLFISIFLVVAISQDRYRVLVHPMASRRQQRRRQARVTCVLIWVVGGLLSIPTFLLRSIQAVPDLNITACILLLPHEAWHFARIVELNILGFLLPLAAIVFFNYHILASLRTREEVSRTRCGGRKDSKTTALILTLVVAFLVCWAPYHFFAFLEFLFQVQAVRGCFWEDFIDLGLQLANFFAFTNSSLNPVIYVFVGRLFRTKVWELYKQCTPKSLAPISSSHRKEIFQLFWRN

[2] = biological target: T2, B2 bradykinin receptor (Homo sapiens, UniProt P30411); assay: Binding affinity against human cloned Bradykinin receptor B2 expressed in CHO cells using [3H]-bradykinin as radioligand; type: cell-based
T2 sequence (P30411 whole entry): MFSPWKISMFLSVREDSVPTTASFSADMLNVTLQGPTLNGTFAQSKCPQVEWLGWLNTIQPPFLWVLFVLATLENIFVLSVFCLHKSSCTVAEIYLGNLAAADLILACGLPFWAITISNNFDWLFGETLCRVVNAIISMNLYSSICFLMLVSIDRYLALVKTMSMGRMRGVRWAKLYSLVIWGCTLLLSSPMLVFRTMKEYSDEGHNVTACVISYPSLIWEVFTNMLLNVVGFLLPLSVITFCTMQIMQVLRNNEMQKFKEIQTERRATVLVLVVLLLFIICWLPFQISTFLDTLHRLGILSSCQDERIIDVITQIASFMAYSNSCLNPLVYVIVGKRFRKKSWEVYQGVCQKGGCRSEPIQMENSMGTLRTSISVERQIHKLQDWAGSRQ
Outline: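 Membranes of stably transfected CHO cells (human or rat B2 receptor), prepared in 20 mM TES pH 6.8 with 1 mM 1,10-phenanthroline, 140 µg/mL bacitracin and 0.1% BSA, spun at 40 000g. Filtration on PEI-soaked GF/B filters.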

[3] = species: Rattus norvegicus; assay: (§1) Agonistic activity on rat uterus(RUT) in presence of inhibitors; type: functional
Outline: (§2)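 Uterus from female Sprague–Dawley rats (250-300 g) pretreated with diethylstilbestrol 0.1 mg/kg s.c. 18 h before CO2 kill. Tissue placed in Jalon solution (mM: NaCl 154, KCl 5.6, NaHCO3 1.7, MgCl2 1.4, glucose 5.5, CaCl2 0.3). One cumulative concentration-response curve per segment, run with or without protease inhibitors. Maximum per segment taken with angiotensin II (3 μM). Means ± SEM, n = 5; pD2.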

[4] = species: Homo sapiens; assay: Agonistic activity on human umbilical vein(HUV) in absence of inhibitors; type: functional
Outline: (§3)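 Human umbilical vein segments; cumulative concentration-response to agonist measured as contraction, run with or without protease inhibitors. Maximal contraction of each segment obtained after washout with U46619 (1 μM).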

[5] = biological target: T3, B2 bradykinin receptor (Rattus norvegicus, UniProt P25023); assay: Binding affinity against rat bradykinin B2 receptors expressed in CHO cells using [3H]bradykinin as radioligand; type: cell-based
T3 sequence (P25023 whole entry): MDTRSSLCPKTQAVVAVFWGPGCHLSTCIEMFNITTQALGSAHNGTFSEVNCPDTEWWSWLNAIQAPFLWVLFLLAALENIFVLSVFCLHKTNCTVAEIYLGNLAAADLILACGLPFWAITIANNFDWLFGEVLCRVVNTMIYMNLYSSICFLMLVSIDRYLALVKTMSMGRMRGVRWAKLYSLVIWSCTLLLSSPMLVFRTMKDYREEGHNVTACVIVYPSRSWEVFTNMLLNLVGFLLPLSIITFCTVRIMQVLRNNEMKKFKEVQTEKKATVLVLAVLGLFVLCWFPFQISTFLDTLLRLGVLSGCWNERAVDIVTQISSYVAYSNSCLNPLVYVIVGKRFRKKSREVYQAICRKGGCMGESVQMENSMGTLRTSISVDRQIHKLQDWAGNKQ
Outline: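 Membranes of stably transfected CHO cells (human or rat B2 receptor), prepared in 20 mM TES pH 6.8 with 1 mM 1,10-phenanthroline, 140 µg/mL bacitracin and 0.1% BSA, spun at 40 000g. […] Filtration on PEI-soaked GF/B filters. Ki, means ± SEM (n = 3 or 4).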

[6] = species: Rattus norvegicus; assay: Agonistic activity on rat uterus(RUT) in absence of inhibitors; type: functional
Outline: as §2

[7] = species: Homo sapiens; assay: (§4) Agonistic activity on human umbilical vein(HUV) in presence of inhibitors; type: functional
Outline: as §3

[8] = species: Homo sapiens; assay: as §4; type: functional, organism-based; settings: read-out: pA2 (converted)
Outline: as §3

[9] = species: Rattus norvegicus; assay: as §1; type: functional, organism-based; settings: read-out: pA2 (converted)
Outline: as §2

[10] = biological target: T3, B2 bradykinin receptor; assay: Binding affinity against rat Bradykinin receptor B2 expressed in CHO cells using [3H]-bradykinin as radioligand; type: cell-based
Outline: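 Competition binding on membranes from stably transfected CHO cells. Cells were scraped into 20 mM TES pH 6.8 with 1 mM 1,10-phenanthroline, 140 µg/mL bacitracine and 0.1% BSA, and membranes were pelleted at 40 000g for 15 min. […] Bound label was collected by filtration on PEI-presoaked GF/B filters and counted by scintillation. n = 3 or 4.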

Row | Molecule | Ki [1] [nM] | Ki [2] [nM] | pD2 [4] | pD2 [7] | further results
1 | N=C(N)NCCC[C@@H](N)C(=O)N[C@@H](CCCNC(=N)N)C(=O)N1CCC[C@H]1C(=O)N1CC(O)C[C@H]1C(=O)NCC(=O)N[C@@H](Cc1cccs1)C(=O)N[C@@H](CO)C(=O)N[C@H]1CSc2ccccc2N(CC(=O)N[C@@H](CCCNC(=N)N)C(=O)O)C1=O (stereo partly specified) | > 10000 | 162 | – | – | –
2 | NC(N)=NCCC[C@@H](N)C(=O)N[C@@H](CCCN=C(N)N)C(=O)N1CCC[C@H]1C(=O)N1CC(O)C[C@H]1C(=O)NCC(=O)N[C@@H](Cc1cccs1)C(=O)N[C@@H](CO)C(=O)N[C@@H]1CSc2ccccc2N(CC(=O)N[C@@H](CCCN=C(N)N)C(=O)O)C1=O (stereo partly specified) | > 10000 | 0.7 | 6.7 | 6.8 | pD2 [3]: 7.5; Ki [5]: 6 nM; pD2 [6]: 7.2
3 | NC(N)=NCCC[C@@H](N)C(=O)N[C@@H](CCCN=C(N)N)C(=O)N1CCC[C@H]1C(=O)N1C[C@H](O)C[C@H]1C(=O)NCC(=O)N[C@@H](Cc1cccs1)C(=O)N[C@@H](CO)C(=O)N1Cc2ccccc2C[C@@H]1C(=O)N1[C@H](C(=O)N[C@@H](CCCN=C(N)N)C(=O)O)C[C@@H]2CCCC[C@@H]21 [ICATIBANT] | – | – | – | – | Kb [8]: 6.61 nM; Ki [5]: 0.077 nM; Kb [9]: 1.15 nM
4 | H-RPPGFSPFR-OH [BRADYKININ] [listing 1 of 2 here] | – | – | 7.4 | 7.9 | pD2 [3]: 8.3; pD2 [6]: 7.33
5 | H-RPPGFSPFR-OH [BRADYKININ] [listing 2 of 2 here] | – | – | – | – | Ki [10]: 0.46 nM

The next lines start with results.

Row | Ki [1] [nM] | Ki [2] [nM] | Molecule | pD2 [4] | pD2 [7] | further results
6 | > 10000 | – | N=C(N)NCCC[C@H](NC(=O)CN1C(=O)[C@H](NC(=O)[C@H](CO)NC(=O)[C@H](Cc2ccccc2)NC(=O)CNC(=O)[C@@H]2CCCN2C(=O)[C@@H]2CCCN2C(=O)[C@@H](N)CCCNC(=N)N)CSc2ccccc21)C(=O)O | – | – | –
7 | – | 19 | COc1ccc(C[C@@H](CN[C@@H](CCCNC(=N)N)C(=O)O)NC(=O)[C@@H]2CCCN2C(=O)[C@H](CO)NC(=O)[C@H](Cc2cccs2)NC(=O)CNC(=O)[C@@H]2C[C@@H](O)CN2C(=O)[C@@H]2CCCN2C(=O)[C@@H](N)CCCNC(=N)N)cc1 [LABRADIMIL] (H-RP[Hyp]G[2Thi]SP-X1) | 6.9 | 7.1 | –
